From paper PMC3447631 (Chemistry & biology, 2012)
“Also recorded” adds a separate entry of the source.

How the values were obtained:
[1] = In vivo PK studies in mice; conditions: mouse, plasma
[2] = system: panel of 60 human tumor cell lines; assay: NCI DTP panel of 60 human tumor cell lines; format: cell-based; conditions: NCI/NIH DTP screen
T6PNE cells = assay: Acylcarnitine analysis by GC/MS of T6PNE cell extracts; format: cell-based, human
liver = assay: Hepatic steatosis in mice; format: in vivo; conditions: 10 and 30 mg/kg IP, dose-dependent
HNF4α protein = HNF4α protein and Ki67 in mouse tissues after IP injection; format: in vivo; conditions: mice
HNF4α = molecular target: T1, HNF4α (Homo sapiens, UniProt P41235); assay: DARTS assay in HepG2 cells; format: binding; conditions: HepG2, 20μM, 24hr, subtilisin
T1 sequence (P41235 1-474): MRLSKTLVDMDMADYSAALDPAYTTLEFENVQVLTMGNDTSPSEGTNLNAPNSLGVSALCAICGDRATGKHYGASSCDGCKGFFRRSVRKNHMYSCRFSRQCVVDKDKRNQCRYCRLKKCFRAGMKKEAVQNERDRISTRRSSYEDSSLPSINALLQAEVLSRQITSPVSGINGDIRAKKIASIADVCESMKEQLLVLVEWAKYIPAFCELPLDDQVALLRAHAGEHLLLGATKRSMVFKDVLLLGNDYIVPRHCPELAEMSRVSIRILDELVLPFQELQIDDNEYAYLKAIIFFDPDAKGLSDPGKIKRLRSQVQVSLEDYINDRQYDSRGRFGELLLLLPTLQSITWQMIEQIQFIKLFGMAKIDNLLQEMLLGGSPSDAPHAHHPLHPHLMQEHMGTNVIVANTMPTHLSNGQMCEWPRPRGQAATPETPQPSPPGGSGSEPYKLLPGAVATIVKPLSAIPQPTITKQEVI
Procedure, shortened: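 DARTS: HepG2 cells were treated with DMSO or test compound at 20μM for 24hr. Read-out is the ligand-induced change in HNF4α sensitivity to proteolysis.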

HNF4α gene expression [3] = assay: HNF4α mRNA expression in MIN6 cells; format: cell-based, murine; conditions: 5 hours
HNF4α gene expression [4] = assay: HNF4α mRNA expression in HepG2 cells; format: cell-based; conditions: 48 hours
Procedure, shortened: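 HNF4α mRNA in treated HepG2 cells measured by Q-PCR and normalized to 18S rRNA. Differences in expression assessed by Student's t-test.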

CYP (2C19) = CYP (2C19) (Homo sapiens, UniProt P33261); assay: Ricerca hit profiling panel: CYP 2C19; format: biochemical; conditions: Ricerca panel of 41 receptors/enzymes
tumor cell lines = assay: Toxicity to tumor cell lines versus cultured primary cells in vitro; format: cell-based
HNF4α DNA binding = molecular target: T2, HNF4α DNA binding (Homo sapiens, UniProt P41235); assay: HNF4α DNA binding, HNF TransAM ELISA on HepG2 nuclear extracts; format: cell-based; conditions: HepG2 incubated overnight with compound
T2 sequence (P41235 1-474): T1 sequence (P41235 1-474)
Procedure, shortened: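 HepG2 cells were incubated overnight with test compound. Nuclear protein extracts (5μg) were added to wells bearing an oligonucleotide with an HNF4α binding site. Bound HNF4α was detected with an anti-HNF4α antibody (ELISA). Mean ± SD, n=3 biological replicates; Student's t-test.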

[5] = system: HNF4α-responsive OTC promoter; assay: OTC promoter-luciferase reporter co-transfected with full length human HNF4α; format: cell-based; conditions: 1μM, 48 hours
[6] = Tolerability and VetScan liver panel blood chemistry in mice; format: in vivo
Procedure, shortened: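 NONcNZO10/LtJ or ICR mice received vehicle (DMSO) or test compound IP once daily for 5 days. Normal-mouse groups were DMSO, 30 mg/kg/day and 10 mg/kg/day (n=4 each). Blood was drawn before sacrifice and run on a VetScan analyzer for ALP, ALT, GGT (IU/L), bile acids (μmol/L), total bilirubin, BUN, cholesterol (mg/dL) and albumin (g/dL).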

Hep3B-Luc cells = assay: Hep3B-Luc cytotoxicity; format: cell-based, human
Procedure, shortened: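 Hep3B cells engineered to express luciferase from a CMV promoter, tested alongside primary hepatocytes. Viability was read as bioluminescence at 24, 48 and 72 hours after treatment. Cell division was followed by BrdU uptake, with Oil Red O fat staining.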

p57Kip2 expression = assay: Kip2 mRNA in T6PNE cells; format: cell-based, human
Procedure, shortened: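 Kip2 mRNA in T6PNE cells measured by Q-PCR, normalized to 18s rRNA. Treated and DMSO vehicle cells were compared by Student's t-test.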

[7] = system: primary murine hepatocytes; assay: Primary murine hepatocytes in vitro; format: cell-based
Procedure, shortened: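 Primary murine hepatocytes were exposed to DMSO or test compound (5μM) for 3 days, then fixed and stained with Oil Red O.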

Hep3B cells = assay: Hep3B-Luc orthotopic xenograft in liver of nude mice; format: in vivo; conditions: 30 mg/kg IP daily or every other day
Procedure, shortened: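 Orthotopic model: luciferase-expressing Hep3B cells were injected into the liver parenchyma of nude mice. Once tumour was established (luciferase counts doubled on 3 consecutive bioluminescent reads), mice received test compound 30 mg/kg IP daily or every other day as tolerated, or DMSO vehicle. Tumour and normal liver were harvested after 20–57 days for Oil Red O, cleaved caspase-3 immunostaining and TUNEL.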

[8] = Hepatic microsomal stability; format: in vitro ADME; conditions: 60-minute incubation in vitro
[9] = system: endogenous insulin promoter; assay: Endogenous insulin mRNA; format: cell-based, human; conditions: T6PNE cells
Procedure, shortened: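 Q-PCR of endogenous insulin mRNA in T6PNE cells after 48 h exposure to test compound across a concentration series. For fatty acids, cells got 1μM tamoxifen plus fatty acid or DMSO vehicle for 48 hours before RNA harvest. Insulin mRNA was normalized to GAPDH or 18S rRNA; mean ± SE, n=3.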

L-type calcium channel = assay: Ricerca hit profiling panel: L-type calcium channel; format: binding; conditions: Ricerca panel of 41 receptors/enzymes
Solubility = format: physicochemical; conditions: limits deliverable dose in vivo
PPARγ = format: cell-based; conditions: PPRE-Luc, HeLa
Procedure, shortened: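 HeLa cells were co-transfected with a PPRE-Luc reporter, with or without a PPARγ expression vector, then treated with test compound. Read-out was luciferase activity; mean ± SE, n=3.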

CYP (2C19), sequence (P33261 whole entry): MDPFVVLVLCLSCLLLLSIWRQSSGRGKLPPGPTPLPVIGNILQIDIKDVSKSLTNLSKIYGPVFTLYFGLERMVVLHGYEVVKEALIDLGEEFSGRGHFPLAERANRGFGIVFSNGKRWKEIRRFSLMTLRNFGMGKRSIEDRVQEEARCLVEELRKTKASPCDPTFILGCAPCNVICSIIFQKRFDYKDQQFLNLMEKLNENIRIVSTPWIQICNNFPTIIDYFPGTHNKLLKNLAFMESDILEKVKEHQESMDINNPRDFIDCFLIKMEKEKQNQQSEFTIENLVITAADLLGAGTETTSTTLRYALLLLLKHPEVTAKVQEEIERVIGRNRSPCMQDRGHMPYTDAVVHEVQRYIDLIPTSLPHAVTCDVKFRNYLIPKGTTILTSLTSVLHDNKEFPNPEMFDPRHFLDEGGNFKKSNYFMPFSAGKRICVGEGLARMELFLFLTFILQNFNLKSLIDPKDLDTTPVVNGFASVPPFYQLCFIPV

Cc1ccc([N+](=O)[O-])cc1S(=O)(=O)n1c(C)nc2ccccc21 [BI6015, 2-Methyl-1-(2-methyl-5-nitrophenylsulfonyl)-1H-benzo[d]imidazole]
AUC ([1]; ip, 30 mg/kg): 26.7 ng·h/mL
half-life ([1]; other: oral gavage or intraperitoneal (IP) injection): ~90 min
effect on panel of 60 human tumor cell lines [2]: Slowed growth and/or toxicity
acetylcarnitine (T6PNE cells): concurrent increase
longer chain acylcarnitines (C18, C18:1, C16, C14) (T6PNE cells): decreased levels
hepatic steatosis in vivo (liver): marked fat accumulation (steatosis)
HNF4α expression in the intestine or kidney (HNF4α protein; IP): does not change
HNF4α protein in the liver (HNF4α protein; IP): loss of HNF4α protein
number of cells expressing Ki67 in liver, intestine or kidney (HNF4α protein; versus vehicle): no difference
effect on HNF4α protease sensitivity (DARTS) (HNF4α): induced altered HNF4α protease sensitivity
effect on HNF4α expression in MIN6 (HNF4α gene expression [3]): strongly repressed
effect on HNF4α expression in HepG2 (HNF4α gene expression [4]): strongly repressed
cross reactivity with CYP 2C19 (CYP (2C19)): significant cross reactivity
toxicity to tumor cell lines in vitro (tumor cell lines): toxic
effect on HNF4α DNA binding (HNF4α DNA binding): potently repressed
OTC promoter-driven luciferase expression in CV-1 cells [5]: inhibited
OTC promoter-driven luciferase expression in HepG2 cells [5]: inhibited
tolerability ([6]; IP once per day for 5 days, 30 mg/kg): well tolerated
blood chemistries, including ALT ([6]; VetScan Liver Panel): unaffected
BrdU incorporation in Hep3B-Luc cells (Hep3B-Luc cells; after 48 hours of treatment): decreased
toxicity to Hep3B cells (Hep3B-Luc cells; bioluminescence, 24, 48 and 72 hours): markedly toxic
effect on Kip2 expression (p57Kip2 expression): reduced
toxicity in primary hepatocytes in vitro [7]: Toxicity was not observed
steatosis in primary mouse hepatocytes in vitro ([7]; 5μM, 3 days, Oil Red O): induced steatosis
apoptosis (TUNEL, cleaved caspase-3) in the normal liver (Hep3B cells): but not in the normal liver
apoptosis (TUNEL, cleaved caspase-3) within the tumor (Hep3B cells): high levels of apoptotic cells
tumor luciferase counts (Hep3B cells): some treated animals exhibited decreased luciferase counts, this did not occur in all animals
Oil Red O staining in normal liver and tumor (Hep3B cells; 20–57 days): marked induction
hepatic microsomal stability, compound remained [8]: 22%
effect on endogenous insulin expression / insulin promoter activity [9]: potently inhibited
reduction of endogenous insulin gene expression [9]: 50 fold
cross reactivity with L-type calcium channel (L-type calcium channel): significant cross reactivity
solubility (Solubility): limited solubility
activity as PPARγ agonist (PPARγ): lacked activity as a PPARγ agonist; also recorded: not to be a PPARγ agonist
